Results reported in ChEMBL document CHEMBL1141585, “5,5,6-Fused tricycles bearing imidazole and pyrazole 6-methylidene penems as broad-spectrum inhibitors of beta-lactamases” (Bioorg Med Chem, 2008).
Activity calls are given as the source filed them. No cut-off for these calls is given here.

Assays:
Pseudomonas aeruginosa = assay: Antimicrobial activity against Pseudomonas aeruginosa GC 1764 expressing AmpC beta-lactamase after 18 to 24 hrs by broth microdilution method; type: functional; note: test concentration or dose not given here
Procedure, shortened: (§1)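 CLSI broth microdilution in Mueller–Hinton II broth. Serial dilutions of piperacillin alone or piperacillin plus inhibitor; inoculum 10⁵ CFU/ml. Piperacillin + tazobactam run as comparator. MIC read as endpoint.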

Enterobacter cloacae [1] = assay: Antimicrobial activity against Enterobacter cloacae GC 1475 expressing P99 beta-lactamase after 18 to 24 hrs by broth microdilution method; type: functional; procedure, shortened: as §1; note: test concentration or dose not given here
Enterobacter cloacae [2] = assay: Antimicrobial activity against Enterobacter cloacae GC 4142 expressing AmpC beta-lactamase after 18 to 24 hrs by broth microdilution method; type: functional; procedure, shortened: as §1; note: test concentration or dose not given here
Escherichia coli [3] = assay: Antimicrobial activity against Escherichia coli GC 2894 expressing AmpC beta-lactamase after 18 to 24 hrs by broth microdilution method; type: functional; procedure, shortened: as §1
[4] = test system: Stenotrophomonas maltophilia; assay: Antimicrobial activity against Stenotrophomonas maltophilia GC 1721 expressing L1 beta-lactamase after 18 to 24 hrs by broth microdilution method; type: functional; procedure, shortened: as §1; note: test concentration or dose not given here
Escherichia coli [5] = assay: Antimicrobial activity against Escherichia coli GC 2203 after 18 to 24 hrs by broth microdilution method; type: functional; procedure, shortened: as §1
Serratia marcescens [6] = assay: Antimicrobial activity against Serratia marcescens GC 1781 expressing Sme1 and AmpC beta-lactamase after 18 to 24 hrs by broth microdilution method; type: functional; procedure, shortened: as §1; note: test concentration or dose not given here
Escherichia coli [7] = assay: Antimicrobial activity against Escherichia coli GC 2805 expressing CcrA beta-lactamase after 18 to 24 hrs by broth microdilution method; type: functional; procedure, shortened: as §1
Escherichia coli [8] = assay: Antimicrobial activity against Escherichia coli GC 2883 expressing OXA10 and PSE2 beta-lactamase after 18 to 24 hrs by broth microdilution method; type: functional; procedure, shortened: as §1
[9] = Inhibition of TEM1 beta-lactamase
Procedure, shortened: (§2)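 Spectrophotometric β-lactamase inhibition assay (Bush method) with nitrocefin as substrate. Tazobactam standard included in each experiment. IC₅₀ derived by curve fitting.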

Staphylococcus aureus = assay: Antimicrobial activity against Staphylococcus aureus GC 2216 after 18 to 24 hrs by broth microdilution method; type: functional; procedure, shortened: as §1; note: test concentration or dose not given here
Escherichia coli [10] = assay: Antimicrobial activity against Escherichia coli GC 2905 expressing P99 beta-lactamase after 18 to 24 hrs by broth microdilution method; type: functional; procedure, shortened: as §1
Escherichia coli [11] = assay: Antimicrobial activity against Escherichia coli GC 2920 expressing IRT2 beta-lactamase after 18 to 24 hrs by broth microdilution method; type: functional; procedure, shortened: as §1
Escherichia coli [12] = assay: Antimicrobial activity against Escherichia coli GC 2847 expressing TEM1 beta-lactamase after 18 to 24 hrs by broth microdilution method; type: functional; procedure, shortened: as §1; note: test concentration or dose not given here
Serratia marcescens [13] = assay: Antimicrobial activity against Serratia marcescens GC 4132 expressing AmpC beta-lactamase after 18 to 24 hrs by broth microdilution method; type: functional; procedure, shortened: as §1; note: test concentration or dose not given here
Enterobacter cloacae [14] = assay: Antimicrobial activity against Enterobacter cloacae GC 6991 expressing AmpC beta-lactamase after 18 to 24 hrs by broth microdilution method; type: functional; procedure, shortened: as §1; note: test concentration or dose not given here
[15] = Inhibition of Imi1 beta lactamase
Escherichia coli [16] = assay: Antimicrobial activity against Escherichia coli GC 2804 expressing imp beta-lactamase after 18 to 24 hrs by broth microdilution method; type: functional; procedure, shortened: as §1; note: test concentration or dose not given here
[17] = Inhibition of AmpC beta-lactamase; procedure, shortened: as §2
Enterobacter cloacae [18] = assay: Antimicrobial activity against Enterobacter cloacae GC 1477 expressing AmpC beta-lactamase after 18 to 24 hrs by broth microdilution method; type: functional; procedure, shortened: as §1; note: test concentration or dose not given here
Escherichia coli [19] = assay: Antimicrobial activity against Escherichia coli GC 2844 after 18 to 24 hrs by broth microdilution method; type: functional; procedure, shortened: as §1
Escherichia coli [20] = assay: Antimicrobial activity against Escherichia coli GC 2253 expressing IRT2 beta-lactamase after 18 to 24 hrs by broth microdilution method; type: functional; procedure, shortened: as §1; note: test concentration or dose not given here
Escherichia coli [21] = assay: Antimicrobial activity against Escherichia coli GC 2906 expressing Imi1 beta-lactamase after 18 to 24 hrs by broth microdilution method; type: functional; procedure, shortened: as §1; note: test concentration or dose not given here
Escherichia coli [22] = assay: Antibacterial efficacy against Escherichia coli LSU 80-8 infected ip dosed CD1 mouse model; type: functional
Procedure, shortened: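 Female CD-1 mice, five per dose level, five dose levels per compound. Lethal intraperitoneal challenge (10–100 LD₅₀), then intravenous piperacillin alone or piperacillin plus inhibitor at a 4:1 (Pip:Inhibitor) ratio. Survival read at 7 days; ratios from three separate tests pooled; ED₅₀ by probit analysis.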

Row | SMILES | MIC (Pseudomonas aeruginosa) | MIC (Enterobacter cloacae [1]) | MIC (Enterobacter cloacae [2]) | MIC (Escherichia coli [3]) | MIC [4] | MIC (Escherichia coli [5]) | MIC (Serratia marcescens [6]) | MIC (Escherichia coli [7]) | MIC (Escherichia coli [8]) | IC50 [9] | MIC (Staphylococcus aureus) | MIC (Escherichia coli [10]) | MIC (Escherichia coli [11]) | MIC (Escherichia coli [12]) | MIC (Serratia marcescens [13]) | MIC (Enterobacter cloacae [14]) | MIC (Escherichia coli [16]) | IC50 [17] | MIC (Enterobacter cloacae [18]) | MIC (Escherichia coli [19]) | other results
1 | O=C([O-])C1=CS[C@@H]2/C(=C\c3cn4c5c(sc4n3)COCC5)C(=O)N12.[Na+] | 4 µg/mL | 8 µg/mL | 8 µg/mL | 2 µg/mL | > 64 µg/mL | 4 µg/mL | 1 µg/mL | > 64 µg/mL | 4 µg/mL | 2.8 nM | 2 µg/mL | 8 µg/mL | 2 µg/mL | 4 µg/mL | 2 µg/mL | 16 µg/mL | < 0.06 µg/mL | 1.5 nM | 16 µg/mL | 2 µg/mL | ED50 (Escherichia coli [22]): 25.3 mg/kg; IC50 [15]: 100 nM; MIC (Escherichia coli [20]): 16 µg/mL; MIC (Escherichia coli [21]): 2 µg/mL
2 | CCN1CCN(C(=O)N[C@@H](C(=O)N[C@@H]2C(=O)N3[C@@H]2SC(C)(C)[C@@H]3C(=O)O)c2ccccc2)C(=O)C1=O [PIPERACILLIN] | – | – | – | – | – | – | – | – | – | – | – | – | – | – | – | – | – | – | – | – | ED50 (Escherichia coli [22]): > 128 mg/kg
3 | Cn1c2ccccc2n2cc(/C=C3/C(=O)N4C(C(=O)[O-])=CS[C@H]34)nc12.[Na+] | 64 µg/mL | 64 µg/mL | > 64 µg/mL | 32 µg/mL | > 64 µg/mL | 2 µg/mL | 2 µg/mL | > 64 µg/mL | 64 µg/mL | 24 nM | 64 µg/mL | 32 µg/mL | 4 µg/mL | > 64 µg/mL | 16 µg/mL | 32 µg/mL | < 0.06 µg/mL | 16 nM | > 64 µg/mL | 4 µg/mL | IC50 [15]: 50 nM; MIC (Escherichia coli [20]): 32 µg/mL; MIC (Escherichia coli [21]): 16 µg/mL
4 | C[C@]1(Cn2ccnn2)[C@H](C(=O)[O-])N2C(=O)C[C@H]2S1(=O)=O.[Na+] [TAZOBACTAM SODIUM] | > 64 µg/mL | 64 µg/mL | 64 µg/mL | 32 µg/mL | > 64 µg/mL | 1 µg/mL | 0.5 µg/mL | > 64 µg/mL | 1 µg/mL | 100 nM | 0.5 µg/mL | 64 µg/mL | 4 µg/mL | 2 µg/mL | 64 µg/mL | > 64 µg/mL | < 0.06 µg/mL | 84000 nM | > 64 µg/mL | 2 µg/mL | ED50 (Escherichia coli [22]): 20 mg/kg; Activity [15]: inactive; MIC (Escherichia coli [20]): 2 µg/mL; MIC (Escherichia coli [21]): 2 µg/mL
5 | O=C([O-])C1=CS[C@@H]2/C(=C\c3cn4c5c(sc4n3)CCC5)C(=O)N12.[Na+] | 2 µg/mL | 4 µg/mL | 4 µg/mL | 2 µg/mL | > 64 µg/mL | 2 µg/mL | 1 µg/mL | > 64 µg/mL | 2 µg/mL | 1.4 nM | 2 µg/mL | 4 µg/mL | 2 µg/mL | 4 µg/mL | 2 µg/mL | 16 µg/mL | < 0.06 µg/mL | 2.1 nM | 16 µg/mL | 2 µg/mL | ED50 (Escherichia coli [22]): 19 mg/kg; MIC (Escherichia coli [20]): 8 µg/mL; MIC (Escherichia coli [21]): 2 µg/mL

Further lines, with some results ahead:

Row | MIC (Pseudomonas aeruginosa) | MIC (Enterobacter cloacae [1]) | MIC (Enterobacter cloacae [2]) | MIC (Escherichia coli [3]) | MIC [4] | MIC (Escherichia coli [5]) | MIC (Serratia marcescens [6]) | MIC (Escherichia coli [7]) | MIC (Escherichia coli [8]) | IC50 [9] | MIC (Staphylococcus aureus) | MIC (Escherichia coli [10]) | MIC (Escherichia coli [11]) | MIC (Escherichia coli [12]) | MIC (Serratia marcescens [13]) | MIC (Enterobacter cloacae [14]) | MIC (Escherichia coli [16]) | IC50 [17] | MIC (Enterobacter cloacae [18]) | MIC (Escherichia coli [19]) | SMILES | other results
6 | 32 µg/mL | 32 µg/mL | 32 µg/mL | 16 µg/mL | > 64 µg/mL | 4 µg/mL | 2 µg/mL | > 64 µg/mL | 8 µg/mL | 4.3 nM | 16 µg/mL | 16 µg/mL | 2 µg/mL | 32 µg/mL | 8 µg/mL | 16 µg/mL | < 0.06 µg/mL | 4 nM | 64 µg/mL | 2 µg/mL | O=C([O-])C1=CS[C@@H]2/C(=C\c3cc4oc5c(n4n3)CCOC5)C(=O)N12.[Na+] | IC50 [15]: 140 nM; MIC (Escherichia coli [20]): 16 µg/mL; MIC (Escherichia coli [21]): 8 µg/mL
7 | > 64 µg/mL | 64 µg/mL | 64 µg/mL | 64 µg/mL | > 64 µg/mL | 2 µg/mL | 2 µg/mL | > 64 µg/mL | 8 µg/mL | 1.2 nM | 16 µg/mL | 32 µg/mL | 4 µg/mL | 32 µg/mL | 8 µg/mL | 64 µg/mL | < 0.06 µg/mL | 4 nM | > 64 µg/mL | 2 µg/mL | CCOC(=O)N1CCc2c(oc3cc(/C=C4/C(=O)N5C(C(=O)[O-])=CS[C@H]45)nn23)C1.[Na+] | IC50 [15]: 98 nM; MIC (Escherichia coli [20]): 16 µg/mL; MIC (Escherichia coli [21]): 64 µg/mL
8 | 64 µg/mL | 32 µg/mL | > 64 µg/mL | 32 µg/mL | > 64 µg/mL | 2 µg/mL | 4 µg/mL | > 64 µg/mL | 16 µg/mL | 150 nM | 64 µg/mL | 32 µg/mL | 8 µg/mL | > 64 µg/mL | 32 µg/mL | 32 µg/mL | 0.12 µg/mL | 53 nM | > 64 µg/mL | 2 µg/mL | O=C([O-])C1=CS[C@@H]2/C(=C/c3cc4oc5c(n4n3)CCOC5)C(=O)N12.[Na+] | IC50 [15]: 2900 nM; MIC (Escherichia coli [20]): 32 µg/mL; MIC (Escherichia coli [21]): 64 µg/mL
9 | 64 µg/mL | 32 µg/mL | 32 µg/mL | 32 µg/mL | > 64 µg/mL | 2 µg/mL | 2 µg/mL | > 64 µg/mL | 8 µg/mL | 4 nM | 16 µg/mL | 32 µg/mL | 4 µg/mL | 16 µg/mL | 8 µg/mL | 32 µg/mL | < 0.06 µg/mL | 5.5 nM | 64 µg/mL | 2 µg/mL | O=C([O-])C1=CS[C@@H]2/C(=C\c3cc4oc5c(n4n3)CCCC5)C(=O)N12.[Na+] | IC50 [15]: 160 nM; MIC (Escherichia coli [20]): 16 µg/mL; MIC (Escherichia coli [21]): 4 µg/mL
